Where “and” joins values, the source holds several entries; their conditions need not be identical. Equal values may be shown once. Read-outs that look alike come from different tables or passages of the source.

The test system of one assay is MCF-7 cell line. Kind of assay: Cytotoxic screening using MTT assay, MCF-7. The assay is classed as cell-based. In outline: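 MTT cytotoxicity read-out on MCF-7 cells; IC50 from a sigmoidal log-concentration curve; 5-fluorouracil run alongside as reference drug.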
A general note: Formazan colour is commonly taken as a measure of viable cells.

Another assay deals with HepG2 cell line. The assay can be described thus: Cytotoxic screening using MTT assay, HepG2. The settings on record: Homo sapiens, HepG2, 48 h, read-out: IC50 (μM) HepG2. The class given is cell-based.
The test system of a further assay is normal cell line GMSC. The assay can be described thus: Cytotoxic screening using MTT assay, normal cell line GMSC. The assay is classed as cell-based. The settings on record: read-out: IC50 (μM) GMSC.
The test system of assay [1] is Ehrlich Ascites Carcinoma (EAC). The assay can be described thus: In vivo anti-tumor activity in EAC-bearing mice. The settings on record: for percentage MST ratio (T/C%) / percentage increase in life span (ILS%): compared to EAC control; for percentage cell growth inhibition (CGI%) / tumor volume / total tumor cell count / packed cell volume (PCV%): day 18; for tumor volume: EAC control 19.5 mL; for total tumor cell count: EAC control 19.9; for packed cell volume (PCV%): EAC control 36.72%.

Setting [2] is: Homo sapiens, MCF7, 48 h, read-out: IC50 (μM) MCF-7, MTT assay, 48 h treatment.
Setting [3] is: read-out: IC50 (μM) MCF-7, MTT assay, 48 h treatment.

Consider `C=CCn1ncc2c3ccccc3n(CC=C)c2c1=O` [Compound 8, 3,5-Diallyl-3,5-dihydro-4H-pyridazino[4,5-b]indol-4-one], for which the IC50 (commonly the concentration at which inhibition is half-maximal) in the assay on MCF-7 cell line (setting [2]) was 17 µM.
`CCOC(=O)Cn1ncc2c3ccccc3n(CC(=O)OCC)c2c1=O` [Compound 11, Diethyl 2,2′-(4-oxo-3H-pyridazino[4,5-b]indole-3,5(4H)-diyl)diacetate]: the IC50 in the assay on MCF-7 cell line (setting [2]) is 9.07 µM; in the assay on HepG2 cell line, 18.8 µM; in the assay on normal cell line GMSC (48 h), above 50 µM.
`NNC(=O)Cn1c2ccccc2c2cn[nH]c(=O)c21` [Compound 12, 2-(4-Oxo-3,4-dihydro-5H-pyridazino[4,5-b]indol-5-yl)acetohydrazide]: the IC50 in the assay on MCF-7 cell line (setting [2]) was 4.24 µM. In addition, the IC50 in the assay on MCF-7 cell line (setting [3]) stood at 4.25 µM. The IC50 with HepG2 cell line was 12.8 µM. In addition, the IC50 in the assay with normal cell line GMSC (48 h) is above 50 µM. Further, in assay [1] (EAC-bearing mice), the “percentage MST ratio (T/C%)” value is recorded as 172% and the “percentage increase in life span (ILS%)” value is on record as 72%. In addition, the “percentage increase in body weight (IBW%)” value in assay [1] (EAC-bearing mice, untreated EAC control 43.65%) is 19.27% and 15.56%. In assay [1] (ascetic peritoneal fluid), the “percentage cell growth inhibition (CGI%)” value is given as 50.74%, the tumor volume stood at 11.9 mL, the “total tumor cell count” value is on record as 9.8 × 10^7 cells per mL and the “packed cell volume (PCV%)” value is 19.32%. Moreover, the “percentage of viable cells” value in assay [1] (ascetic peritoneal fluid, day 18, trypan blue exclusion, EAC control 91.9%) amounted to 59.6%.
Regarding `N#CCCn1ncc2c3ccccc3n(CCC#N)c2c1=O` [Compound 3, 3,3′-(4-oxo-3H-pyridazino[4,5-b]indole-3,5(4H)-diyl)dipropanenitrile], the IC50 with HepG2 cell line is above 50 µM.
On to `C=CCn1c2ccccc2c2cn[nH]c(=O)c21` [Compound 5, 5-Allyl-3,5-dihydro-4H-pyridazino[4,5-b]indol-4-one], for which the IC50 in the assay on MCF-7 cell line (setting [2]), in the assay with HepG2 cell line and with normal cell line GMSC (48 h) was above 50 µM throughout.
Take `O=c1[nH]ncc2c1[nH]c1ccccc12` [Compound 2, 3,5-Dihydro-4H-pyridazino[4,5-b]indol-4-one]: the IC50 in the assay on MCF-7 cell line (setting [2]) was 9.43 µM; in the assay on HepG2 cell line, 22.8 µM.
With `O=c1[nH]ncc2c3ccccc3n(Cc3ccccc3)c12` [Compound 6, 5-Benzyl-3,5-dihydro-4H-pyridazino[4,5-b]indol-4-one], the IC50 in the assay with MCF-7 cell line (setting [2]) was 29.5 µM; in the assay with normal cell line GMSC (48 h), above 50 µM.
As to `CCOC(=O)Cn1c2ccccc2c2cn[nH]c(=O)c21` [Compound 10, Ethyl 2-(4-oxo-3,4-dihydro-5H-pyridazino[4,5-b]indol-5-yl)acetate], the IC50 with MCF-7 cell line (setting [2]) is 12.4 µM; with HepG2 cell line it was 36.7 µM; with normal cell line GMSC (48 h), above 50 µM.
In the case of `O=c1c2c(cnn1Cc1ccccc1)c1ccccc1n2Cc1ccccc1` [Compound 9, 3,5-Dibenzyl-3,5-dihydro-4H-pyridazino[4,5-b]indol-4-one], the IC50 in the assay with MCF-7 cell line (setting [2]) was above 50 µM.
In the case of `O=c1[nH]cc(F)c(=O)[nH]1` [Compound 5-FU, reference compound], the IC50 in the assay with MCF-7 cell line (setting [3]) stood at 6.98 µM. In addition, in the assay on normal cell line GMSC (MTT assay, 48 h treatment, normal cell line), the IC50 is above 50 µM. For the same molecule, in assay [1] (EAC-bearing mice), the “percentage MST ratio (T/C%)” value worked out at 166% and the “percentage increase in life span (ILS%)” value was determined as 66%. In addition, in assay [1] (ascetic peritoneal fluid), the “percentage cell growth inhibition (CGI%)” value is listed as 38.67%, the tumor volume is 12.6 mL, the “total tumor cell count” value is reported as 12.2 × 10^7 cells per mL and the “packed cell volume (PCV%)” value worked out at 23.78%.

(Values after publication PMC9054070 (RSC Advances, 2020).)
